Measured values published in ChEMBL document CHEMBL4406794, “N-(7-Cyano-6-(4-fluoro-3-(2-(3-(trifluoromethyl)phenyl)acetamido)phenoxy)benzo[d]thiazol-2-yl)cyclopropanecarboxamide (TAK-632) Analogues as Novel Necroptosis Inhibitors by Targeting Receptor-Interacting Protein Kinase 3 (RIPK3): Synthesis, Structure-Activity Relationships, and in Vivo Efficacy” (J Med Chem, 2019).
The source made the active and inactive calls. No cut-off for these calls is given here.

Tests used:
HT-29 = test: Anti-necroptotic activity in human HT-29 cells assessed as inhibition of […]/SM-164/Z-VAD-fmk-induced necroptosis measured after 16 hrs by celltiter-glo luminescent cell viability assay; conditions: HT-29, 16 h
[1] = Cytotoxicity against human HT-29 cells measured after 12 hrs by CellTiter-Glo Luminescent assay; assay type: cell-based
[2] = biological target: T1, Receptor-interacting serine/threonine-protein kinase 1 (Homo sapiens, UniProt Q13546); test: Binding affinity to wild-type human partial length RIPK1 (M1 to K305 residues) expressed in bacterial expression system after 1 hr by quantitative PCR based KINOMEscan assay
T1 sequence (Q13546 whole entry): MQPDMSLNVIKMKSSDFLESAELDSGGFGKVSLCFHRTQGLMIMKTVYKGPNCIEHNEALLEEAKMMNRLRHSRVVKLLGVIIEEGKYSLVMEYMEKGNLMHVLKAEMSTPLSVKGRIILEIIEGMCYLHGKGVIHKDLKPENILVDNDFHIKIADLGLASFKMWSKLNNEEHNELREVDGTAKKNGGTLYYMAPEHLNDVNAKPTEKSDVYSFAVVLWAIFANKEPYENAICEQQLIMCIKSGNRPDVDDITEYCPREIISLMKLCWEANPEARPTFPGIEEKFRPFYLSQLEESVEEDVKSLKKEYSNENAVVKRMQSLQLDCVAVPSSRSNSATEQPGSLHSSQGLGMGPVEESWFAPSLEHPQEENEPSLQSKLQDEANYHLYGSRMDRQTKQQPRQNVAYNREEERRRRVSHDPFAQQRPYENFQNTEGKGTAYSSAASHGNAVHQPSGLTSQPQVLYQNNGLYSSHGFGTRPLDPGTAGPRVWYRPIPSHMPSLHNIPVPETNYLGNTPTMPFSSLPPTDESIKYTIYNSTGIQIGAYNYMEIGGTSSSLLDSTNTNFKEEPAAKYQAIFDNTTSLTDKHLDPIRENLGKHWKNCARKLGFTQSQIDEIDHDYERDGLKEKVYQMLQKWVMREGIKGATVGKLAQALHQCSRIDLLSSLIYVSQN
Outline: (§1)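 KINOMEscan competition binding. Bound kinase eluted with 0.5 μM nonbiotinylated ligand for 30 min and quantified by qPCR. Duplicates averaged.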

[3] = biological target: Receptor-interacting serine/threonine-protein kinase 3 (Homo sapiens, UniProt Q9Y572); test: Binding affinity to wild-type human partial length RIPK3 (M1 to Q307 residues) expressed in bacterial expression system after 1 hr by quantitative PCR based KINOMEscan assay
Outline: as §1

Homo sapiens = species on record: Homo sapiens; test: Selectivity ratio of Kd for human partial length RIPK1 (M1 to K305 residues) expressed in bacterial expression system to Kd for wild-type human partial length RIPK3 (M1 to Q307 residues) expressed in bacterial expression system
Mus musculus [4] = test: Protection against TNFalpha/Z-VAD-fmk-induced C57BL/6J mouse model of systemic inflammatory response syndrome assessed as increase in mouse survial at 5 to 50 mg/kg, po administered via gavage 2 hrs prior to Z-VAD-fmk addition for 15 mins followed by TNFalpha stimulation for 1 hr and subsequent Z-VAD-fmk addition meaured up to 50 hrs post TNFalpha stimulation; assay type: functional, organism-based
Outline: (§2)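 Female C57BL/6 mice, fasted overnight, n=10 per group. Compound given by oral gavage at 5, 25 or 50 mg/kg 2 h before TNF. z-VAD-fmk 180 µg i.p., then 15 min later mTNF-α 400 µg/kg i.v. in endotoxin-free PBS, then a further 70 µg z-VAD-fmk i.p. 1 h later. Body temperature and survival followed, compared with vehicle by one-way ANOVA.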

Mus musculus [5] = test: Protection against TNFalpha/Z-VAD-fmk-induced C57BL/6J mouse model of systemic inflammatory response syndrome assessed as increase in body temperature at 5 to 50 mg/kg, po administered via gavage 2 hrs prior to Z-VAD-fmk addition for 15 mins followed by TNFalpha stimulation for 1 hr and subsequent Z-VAD-fmk addition meaured up to 50 hrs post TNFalpha stimulation by electric thermometer; assay type: functional, organism-based
Outline: as §2

Sequence of Receptor-interacting serine/threonine-protein kinase 3 (Q9Y572 whole entry, the tested form may be a part): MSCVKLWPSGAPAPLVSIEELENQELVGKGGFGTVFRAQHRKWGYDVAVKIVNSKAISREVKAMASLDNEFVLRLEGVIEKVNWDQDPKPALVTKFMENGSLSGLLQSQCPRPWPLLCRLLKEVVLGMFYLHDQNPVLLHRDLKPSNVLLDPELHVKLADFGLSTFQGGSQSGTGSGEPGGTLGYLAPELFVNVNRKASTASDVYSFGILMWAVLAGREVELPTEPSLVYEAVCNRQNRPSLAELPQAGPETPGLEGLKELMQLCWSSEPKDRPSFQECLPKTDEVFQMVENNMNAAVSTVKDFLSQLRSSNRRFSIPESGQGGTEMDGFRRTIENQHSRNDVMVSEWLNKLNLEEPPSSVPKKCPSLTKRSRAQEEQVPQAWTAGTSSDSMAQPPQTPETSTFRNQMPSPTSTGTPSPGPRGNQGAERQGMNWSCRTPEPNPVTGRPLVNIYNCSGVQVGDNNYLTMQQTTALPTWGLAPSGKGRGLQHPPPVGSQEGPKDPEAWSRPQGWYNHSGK

Structure (SMILES) | EC50 (HT-29) | CC50 at 12 h [1] | Kd [2] | Kd [3] | Ratio (Homo sapiens) | Activity (Mus musculus [4]) | Activity (Mus musculus [5])
O=C(Cc1cccc(OC(F)(F)F)c1)Nc1cc(Oc2ccc3nc(NC(=O)C4CC4)sc3c2)ccc1F | 0.06 µM | > 50 µM | 0.049 µM | 0.12 µM | – | – | –
O=C(Cc1ccccc1C(F)(F)F)Nc1cc(Oc2ccc3nc(NC(=O)C4CC4)sc3c2)ccc1F | 11.3 µM | – | – | – | – | – | –
N#Cc1c(Oc2ccc(F)c(NC(=O)Cc3ccccc3)c2)ccc2nc(NC(=O)C3CC3)sc12 | > 20 µM | – | – | – | – | – | –
O=C(Cc1cccc([N+](=O)[O-])c1)Nc1cc(Oc2ccc3nc(NC(=O)C4CC4)sc3c2)ccc1F | 0.61 µM | > 50 µM | 0.77 µM | 0.11 µM | – | – | –
O=C(Nc1nc2ccc(Oc3ccc(F)c(NS(=O)(=O)c4cccc(C(F)(F)F)c4)c3)cc2s1)C1CC1 | > 20 µM | – | – | – | – | – | –
CCOC(=O)c1cccc(NC(=O)Nc2cc(Oc3ccc4nc(NC(=O)C5CC5)sc4c3)ccc2F)c1 | 7.74 µM | > 50 µM | > 5 µM | 0.072 µM | > 69.4 | – | –
Cc1ccc(CC(=O)Nc2cc(Oc3ccc4nc(NC(=O)C5CC5)sc4c3)ccc2F)cc1C | 1.67 µM | > 50 µM | 1.2 µM | 0.072 µM | – | – | –
N#Cc1c(Oc2ccc(F)c(NC(=O)Cc3ccc([N+](=O)[O-])cc3)c2)ccc2nc(NC(=O)C3CC3)sc12 | > 20 µM | – | – | – | – | – | –
COc1cccc(NC(=O)Nc2cc(Oc3ccc4nc(NC(=O)C5CC5)sc4c3)ccc2F)c1 | 1.37 µM | > 50 µM | 3.6 µM | 0.069 µM | 52.1 | – | –
O=C(Cc1ccc(F)c(C(F)(F)F)c1)Nc1cc(Oc2ccc3nc(NC(=O)C4CC4)sc3c2)ccc1F | 0.4 µM | > 50 µM | 0.59 µM | 0.13 µM | – | – | –
N#Cc1c(Oc2ccc(F)c(NC(=O)Cc3cccc(C(F)(F)F)c3)c2)ccc2nc(NC(=O)OCc3ccccc3)sc12 | > 20 µM | – | – | – | – | – | –
N#Cc1c(Oc2ccc(F)c(NC(=O)Cc3cccc(C(F)(F)F)c3F)c2)ccc2nc(NC(=O)C3CC3)sc12 | 2.03 µM | – | – | – | – | – | –
Cc1cccc(CC(=O)Nc2cc(Oc3ccc4nc(NC(=O)C5CC5)sc4c3)ccc2F)c1 | 0.38 µM | > 50 µM | 0.32 µM | 0.033 µM | – | – | –
O=C(Nc1nc2ccc(Oc3ccc(F)c(NC(=O)C4(c5cccc(C(F)(F)F)c5)CC4)c3)cc2s1)C1CC1 | > 20 µM | > 50 µM | – | – | – | – | –
O=C(Nc1nc2ccc(Oc3ccc(F)c(NCc4ccc5c(c4)OCO5)c3)cc2s1)C1CC1 | > 20 µM | – | – | – | – | – | –
CC(=O)c1cccc(NC(=O)Nc2cc(Oc3ccc4nc(NC(=O)C5CC5)sc4c3)ccc2F)c1 | 1 µM | > 50 µM | > 5 µM | 0.053 µM | > 94.3 | – | –
Cn1cc(CC(=O)Nc2cc(Oc3ccc4nc(NC(=O)C5CC5)sc4c3)ccc2F)c2ccccc21 | 3.81 µM | > 50 µM | 4.8 µM | 1.4 µM | – | – | –
O=C(Cc1cc(C(F)(F)F)cc(C(F)(F)F)c1)Nc1cc(Oc2ccc3nc(NC(=O)C4CC4)sc3c2)ccc1F | 9.7 µM | > 50 µM | – | – | – | – | –

Structure (SMILES) | EC50 (HT-29) | CC50 at 12 h [1] | Kd [2] | Kd [3] | Ratio (Homo sapiens) | Activity (Mus musculus [4]) | Activity (Mus musculus [5])
O=C(Cc1cccc(C(F)(F)F)c1F)Nc1cc(Oc2ccc3nc(NC(=O)C4CC4)sc3c2)ccc1F | 0.49 µM | > 50 µM | 0.51 µM | 0.099 µM | – | – | –
O=C(Cc1cccc(C(F)(F)F)n1)Nc1cc(Oc2ccc3nc(NC(=O)C4CC4)sc3c2)ccc1F | 0.32 µM | > 50 µM | 0.22 µM | 0.28 µM | – | – | –
O=C(Cc1ccc2c(c1)OCO2)Nc1cc(Oc2ccc3nc(NC(=O)C4CC4)sc3c2)ccc1F | 2.32 µM | > 50 µM | 1.1 µM | 0.081 µM | 13 | – | –
O=C(Cc1cccc(C(F)(F)F)c1Cl)Nc1cc(Oc2ccc3nc(NC(=O)C4CC4)sc3c2)ccc1F | > 20 µM | – | – | – | – | – | –
CCC(=O)Nc1nc2ccc(Oc3ccc(F)c(NC(=O)Cc4cccc(C(F)(F)F)c4)c3)c(C#N)c2s1 | > 20 µM | – | – | – | – | – | –
N#Cc1cccc(CC(=O)Nc2cc(Oc3ccc4nc(NC(=O)C5CC5)sc4c3)ccc2F)c1 | 1.29 µM | > 50 µM | 0.78 µM | 0.12 µM | – | – | –
N#Cc1c(Oc2ccc(F)c(NC(=O)Cc3cccc(C(F)(F)F)c3)c2)ccc2nc(NC(=O)c3ccccc3)sc12 | > 20 µM | – | – | – | – | – | –
O=C(CCc1cccc(C(F)(F)F)c1)Nc1cc(Oc2ccc3nc(NC(=O)C4CC4)sc3c2)ccc1F | 0.65 µM | > 50 µM | 0.51 µM | 0.79 µM | – | – | –
O=C(Cc1cccc(C(F)(F)F)c1)Nc1cc(Oc2ccc3nc(NC(=O)C4CC4)sc3c2)ccc1F | – | – | – | – | – | Active | Active
O=C(Cc1ccccn1)Nc1cc(Oc2ccc3nc(NC(=O)C4CC4)sc3c2)ccc1F | 8.3 µM | – | – | – | – | – | –
Cc1cccc(NC(=O)Nc2cc(Oc3ccc4nc(NC(=O)C5CC5)sc4c3)ccc2F)c1 | 0.58 µM | > 50 µM | 2.2 µM | 0.093 µM | 23.6 | – | –
N#Cc1c(Oc2ccc(F)c(NC(=O)Cc3cccc(F)c3)c2)ccc2nc(NC(=O)C3CC3)sc12 | > 20 µM | – | – | – | – | – | –
COc1cccc(CC(=O)Nc2cc(Oc3ccc4nc(NC(=O)C5CC5)sc4c3)ccc2F)c1 | 0.33 µM | > 50 µM | 0.24 µM | 0.055 µM | – | – | –
N#Cc1c(Oc2ccc(F)c(NC(=O)c3cccc(C(F)(F)F)c3)c2)ccc2nc(NC(=O)C3CC3)sc12 | > 20 µM | – | – | – | – | – | –
O=C(Nc1nc2ccc(Oc3ccc(F)c(NCc4cccc(C(F)(F)F)c4)c3)cc2s1)C1CC1 | > 20 µM | – | – | – | – | – | –
CCCCCCCCC(=O)Nc1nc2ccc(Oc3ccc(F)c(NC(=O)Cc4cccc(C(F)(F)F)c4)c3)c(C#N)c2s1 | > 20 µM | – | – | – | – | – | –
O=C(Cc1cccc(O)c1)Nc1cc(Oc2ccc3nc(NC(=O)C4CC4)sc3c2)ccc1F | > 20 µM | – | – | – | – | – | –
